One experiment deals with T1, TRPC5 channel (Homo sapiens, UniProt Q9UL62).
T1 sequence (Q9UL62 1-973): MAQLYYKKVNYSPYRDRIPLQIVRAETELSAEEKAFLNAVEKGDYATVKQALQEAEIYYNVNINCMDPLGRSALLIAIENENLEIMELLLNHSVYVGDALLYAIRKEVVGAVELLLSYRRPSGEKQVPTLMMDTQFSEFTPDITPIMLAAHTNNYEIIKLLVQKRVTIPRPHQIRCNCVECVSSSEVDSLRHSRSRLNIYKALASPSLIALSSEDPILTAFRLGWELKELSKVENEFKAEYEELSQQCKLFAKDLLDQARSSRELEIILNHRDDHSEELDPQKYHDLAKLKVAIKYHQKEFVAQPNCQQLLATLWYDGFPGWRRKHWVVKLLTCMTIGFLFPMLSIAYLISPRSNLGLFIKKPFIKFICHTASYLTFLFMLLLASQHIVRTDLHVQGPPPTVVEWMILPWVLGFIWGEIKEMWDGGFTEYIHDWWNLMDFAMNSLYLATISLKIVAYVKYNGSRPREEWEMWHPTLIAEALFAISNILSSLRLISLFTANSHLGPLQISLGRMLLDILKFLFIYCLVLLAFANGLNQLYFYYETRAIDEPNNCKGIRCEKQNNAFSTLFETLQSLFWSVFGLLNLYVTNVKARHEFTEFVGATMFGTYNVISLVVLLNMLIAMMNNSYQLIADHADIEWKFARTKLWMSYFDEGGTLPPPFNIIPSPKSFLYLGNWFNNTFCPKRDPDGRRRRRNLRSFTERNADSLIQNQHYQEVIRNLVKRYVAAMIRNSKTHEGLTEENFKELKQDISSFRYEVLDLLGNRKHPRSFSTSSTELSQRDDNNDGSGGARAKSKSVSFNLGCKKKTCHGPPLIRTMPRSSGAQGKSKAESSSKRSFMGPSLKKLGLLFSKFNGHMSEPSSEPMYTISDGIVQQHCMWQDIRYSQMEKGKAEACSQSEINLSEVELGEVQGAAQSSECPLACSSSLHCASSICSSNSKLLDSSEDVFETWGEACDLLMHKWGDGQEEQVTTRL
The experiment is described as follows: TRPC5 % inhibition at single concentration, Syncropatch. To be noted: read-out: % inhibition at 3 μM, Table 3. The format is cell-based. Summed up:
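Automated patch-clamp (Syncropatch) first-pass screen of TRPC5 channel block. Each test compound was run at one concentration (3 μM) in a single well. Values were normalised so that the furfuryl-amine reference analogue's inhibition at 3 μM equals 100%. A reference inhibitor and DMSO served as controls on every plate. Recordings came from at least one session over two assay plates.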

In a further experiment the test system is TRPC4. The following applies: cited from earlier work.
The next experiment has as its system TRPC6. The following applies: cited from earlier work.
Experiment [1] has as its system animal models of kidney disease. To be noted: previously shown; cited from earlier work.
Another experiment deals with kidney filter. To be noted: in vivo animal model; cited from earlier work.

The structures appear in SMILES notation.

By inhibition is commonly meant the change of the read-out against control, counted positive when it falls. Consider `c1ccc(Cn2c(NCc3ccco3)nc3ccccc32)cc1` [Compound 2], for which, on TRPC5 channel, the inhibition at 3 µM is 100%. Further, the “selectivity for TRPC5 over TRPC4” value in the experiment with TRPC4 is “selective”. In addition, the “selectivity for TRPC5 over TRPC6” value in the experiment with TRPC6 is “selective”. In addition, the “activity in animal models of kidney disease” value in experiment [1] is on record as “active”.

For `Fc1ccc(Cn2c(NCc3ccco3)nc3ccccc32)cc1` [Compound 6o], on TRPC5 channel, the inhibition at 3 µM amounted to 167%.

With `Cc1cc(N2CCCCC2)nc2ccccc12` [ML204], the “protection of the kidney filter” value with kidney filter is reported as “protect the kidney filter”.
